A selection: hits, their analogues and other compounds. The true share with any hit is near 2.5%.
ABHD5 PLIN5 PPI – ABHD5-PLIN5 interaction inhibitors, primary screen, cell lysate, split luciferase complementation, luminescence. Perilipin-5 (Homo sapiens) + 1-acylglycerol-3-phosphate O-acyltransferase ABHD5 (Homo …. Split G. princeps luciferase complementation, 4 h. inhibition, % at 4 µM. 0.78% of 360,000 active. AID 602281, 2012;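 active = inhibition above the mean inhibition across every tested compound plus 3 SD, cut at about 22% in these data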;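 note: 0% = DMSO only wells and the 100% control is not disclosed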
Arr AP2 block – inhibitors of beta-arrestin/AP2 binding, primary screen, biochemical, GPCR trafficking, flow cytometry; beta-arrestin 1 C-terminal peptide binding to AP2 beta2-adaptin appendage (human); FITC-arrestin peptide / GST-AP2 beads; AP2 beta2 appendage carries R879A mutation; inhibition, % at 10 µM; 0.31% of 340,000 active; AID 504490, 2011;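 active = inhibition above a set limit, near 3 SD of compounds lacking own fluorescence, cut at about 54% in these data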;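 note: plate controls were DMSO wells for no effect and 5 µM unlabelled arrestin peptide for full effect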
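test system = AP2 appendage R879A on GSH beads | buffer or medium = PBS plus Tween 20 (0.05%) and BSA (0.1%) | incubation = 12 min plus 1 h, RT | detection = bead flow cytometry, FITC channel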
Beta2AR agonist – beta2AR agonists driving receptor internalization, primary screen, cell-based, FAP fluorogen, flow cytometry; Beta-2 adrenergic receptor (Homo sapiens), P07550; AID 504454, 2011; Am2.2-beta2AR cells; response, % (concentration not given with the values); 0.43% of 340,000 active;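 active = response above a set limit, near 3 SD of response in nonfluorescent compounds, cut at about 42% in these data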
Target sequence (P07550 whole entry, looked up): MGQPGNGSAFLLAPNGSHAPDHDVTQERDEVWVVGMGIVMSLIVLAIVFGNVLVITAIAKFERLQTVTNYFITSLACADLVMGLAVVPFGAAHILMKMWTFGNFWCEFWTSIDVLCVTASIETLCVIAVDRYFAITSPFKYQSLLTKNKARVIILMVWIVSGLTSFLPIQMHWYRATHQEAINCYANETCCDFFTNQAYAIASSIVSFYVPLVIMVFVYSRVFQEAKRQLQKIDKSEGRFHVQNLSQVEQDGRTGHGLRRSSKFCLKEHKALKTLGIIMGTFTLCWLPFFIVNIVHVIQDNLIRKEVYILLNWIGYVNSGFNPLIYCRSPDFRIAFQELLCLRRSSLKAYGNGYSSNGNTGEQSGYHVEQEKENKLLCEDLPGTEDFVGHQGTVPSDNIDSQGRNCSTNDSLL
Rin1-Abl PPI inh – inhibitors of Rin1-Abl protein binding, primary screen, biochemical, TR-FRET; 0.4% of 360,000 active; inhibition, % at 7.35 µM; in the data active = inhibition above about 5%, passing the limit was not always enough
MBD2 DNA inh – inhibitors of MBD2 binding to methylated DNA, primary screen, biochemical, TR-FRET, DNA-binding domain, human; Methyl-CpG-binding domain protein 2 (Homo sapiens), Q9UBB5; MBD2 binding to methylated oligonucleotide; inhibition, % at 4.4 µM; 0.31% of 370,000 active; in the data active = inhibition above about 13%
UHRF1 binding – UHRF1 methylated DNA binding inhibitors, primary screen, counter-screen for MBD2 inhibitor project, biochemical, TR-FRET, human UHRF1, single concentration; inhibition, % at 4.4 µM; E3 ubiquitin-protein ligase UHRF1 (Homo sapiens), Q96T88; 0.75% of 370,000 active; UHRF1 binding to methylated oligo; in the data active = inhibition above about 21%;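 note: UHRF1 SRA domain binding a hemimethylated CpG hairpin DNA probe; 0% = median of test compound wells and 100% = reference inhibitor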
ABHD5-PLIN5 conf – ABHD5-PLIN5 interaction inhibitors, confirmation, biochemical, luminescence. shares compounds with ABHD5 PLIN5 PPI. inhibition, % at 4 µM. 67% of 2,200 active. AID 651612, 2012; in the data active = inhibition above about 23%;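 note: 0% = DMSO vehicle wells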
HNF4 counter – HNF4 dimerization inhibitors, counter-screen for ABHD5-PLIN5 interaction inhibitor project, biochemical, split-luciferase complementation, luminescence | 77% of 2,200 active | shares compounds with ABHD5 PLIN5 PPI | inhibition, % at 4 µM;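 active = mean inhibition across replicate wells exceeding the computed hit threshold, cut at about 13% in these data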;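 note: light from luciferase halves that rejoin when HNF4 fusion proteins dimerize; 0% = DMSO only wells and the 100% control is not given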
* hit, by the source's call; . = no result shown.

SMILES	ABHD5 PLIN5 PPI	Arr AP2 block	Beta2AR agonist	Rin1-Abl PPI inh	MBD2 DNA inh	UHRF1 binding	ABHD5-PLIN5 conf	HNF4 counter
O=C(CCl)N(C/C=C/c1ccccc1)c1ccc2c(c1)OCCO2	25*	-28	34	-1	-3	-1	24*	29*
CN(CCO)c1cccc2c1S(=O)(=O)N(Cc1cn(Cc3ccc(Cl)cc3)nn1)Cc1ccccc1O2	.	.	.	.	4	3	.	.
CCCCNC(=O)C[C@H]1C[C@@]2(C(=O)OC)C(=C[C@H](C3CCCC3)O[C@@H]2C)N(Cc2ccco2)C1=O	.	.	.	.	-8	-1	.	.
CCOC(=O)C1CCCCN1C(=O)/C(=C/c1ccc(OC)cc1)c1ccc(OC)c(OC)c1 (stereo not drawn)	24*	-5	1	-2	-6	-1	-4	0
Cc1nnc(SCc2ccccc2)nc1/C=C/NOCc1ccc(Cl)cc1Cl	26*	24	1	-2	-4	-6	15	25*
CCCc1nc2sc3ccccc3c(=O)c2c(=O)n1Cc1ccco1	28*	4	26	-4	-8	1	52*	74*
Cc1ccc(/C(O)=C2/C(=O)C(=O)OC2c2ccc(Cl)cc2)cc1 (stereo not drawn)	32*	-5	0	2	1	-3	57*	37*
O=C(/C=C/c1cccnc1)/C=C/c1cccnc1	95*	7	67*	7	1	-1	102*	108*
CN(C)CCCN(C(=O)CCOc1ccccc1)c1nc2ccc(F)cc2s1	32*	-4	5	-6	3	-4	21	100*
CC1(C)CC(N=c2cc(-c3ccccc3)oc3ccc(Cl)cc23)CC(C)(C)N1	29*	-8	40	0	0	3	6	10
CC1(C(=O)NCc2ccc(C(F)(F)F)cc2)CCN1Cc1ccc(-c2ccccc2)o1 (stereo not drawn)	31*	.	.	-2	-3	-1	13	25*
C=C1C(=O)c2sccc2C(c2ccc(OC)c(OC)c2)C1COC(C)=O (stereo not drawn)	79*	15	102*	5	-3	3	95*	108*
CC1(C(=O)NS(=O)(=O)c2cccc(F)c2)CCN1C(=O)CCc1ccc(Cl)cc1Cl (stereo not drawn)	10	.	.	-1	-7	0	.	.
CCOC(=O)[C@]12CCCCC/C=C\1N(CCc1ccc(Cl)cc1)C(=O)[C@H]2CC(=O)N1CCOCC1	.	.	.	.	-4	-1	.	.
CC1(C)CC(=O)/C(=C\c2cccc([N+](=O)[O-])c2)C(C)(C)N1	26*	8	12	-3	1	-3	37*	44*
O=C(Nc1ccc(OC(F)(F)F)cc1)Nc1c(-c2ccc(F)cc2)nc2ncccn12	.	.	.	.	-1	0	.	.
Cn1c(SCC(=O)Nc2ccccc2-c2ccccc2)nnc1-c1ccccc1	.	.	.	.	4	2	.	.
O=C1C=CC(=Nc2ccc3c(c2)Cc2cc(F)ccc2-3)O1	29*	41	9	2	3	-7	33*	60*
O=[N+]([O-])/C=C\c1ccc(N2CCCC2)c(F)c1	64*	-2	38	-2	.	.	98*	100*
CCn1c(SCC(=O)Nc2ccc(C(C)C)cc2)nnc1-c1ccc(C(C)(C)C)cc1	.	.	.	.	0	-1	.	.
CC(=O)Nc1ccc2c(=O)n(-c3ccccc3)sc2c1	79*	.	.	-1	3	-3	69*	117*
COc1ccc(/C=C/C(=O)c2ccncc2)c2ccccc12	56*	5	18	-1	0	4	84*	79*
O=C(CC(Nc1cccc(Cl)c1Cl)C(=O)O)c1ccccc1 (stereo not drawn)	85*	-7	-1	-3	-3	1	15	73*
CCOC(=O)C1CCN(S(=O)(=O)c2cccc(C(=O)Nc3ccccc3)c2)CC1	1	24	9	2	7	-2	.	.
CCC1CCCCN1S(=O)(=O)c1ccc(NC(=O)c2nc(S(C)(=O)=O)ncc2Cl)cc1 (stereo not drawn)	91*	-16	32	-1	3	5	100*	107*
SMILES	ABHD5 PLIN5 PPI	Arr AP2 block	Beta2AR agonist	Rin1-Abl PPI inh	MBD2 DNA inh	UHRF1 binding	ABHD5-PLIN5 conf	HNF4 counter
CCOc1ccc2nc(N/C(N)=N/C(=S)Nc3ccc(C)c(C)c3)nc(C)c2c1	-9	7	-6	-1	-6	-2	.	.
Cc1ccc(OCCCNC2CCCC2)cc1	0	-1	-3	1	3	1	.	.
O=C(C(=Cc1ccc(F)cc1)C(=O)c1ccccc1)c1ccccc1	94*	.	.	4	2	0	97*	87*
CCCC1=NN(C(=O)C(=O)Nc2ccc(Br)cc2)C(O)(C(F)(F)F)C1 (stereo not drawn)	23*	-7	2	1	-1	7	37*	42*
Nn1c(SCC(=O)Nc2ccccc2-c2ccccc2)nnc1-c1n[nH]c2c1CCC2	.	.	.	.	-1	2	.	.
O=C(/C=C/c1ccccc1)CC(O)(c1ccccc1)C(F)(F)F (stereo not drawn)	81*	-7	39	1	-5	-2	99*	89*
O=c1cc(CN2CCC(Cc3ccccc3)CC2)nc2sccn12	2	15	-5	-3	-3	1	.	.
Cc1cc(NC(=O)/C=C/c2ccc(F)cc2)n(-c2nc3ccccc3[nH]2)n1	0	0	-15	3	-1	-1	.	.
COc1ccc(/C=C/C(=O)CC(O)(c2ccccc2)C(F)(F)F)cc1 (stereo not drawn)	41*	2	7	2	4	-3	72*	53*
O=C(C=Cc1cccc(Cl)c1)c1ccccc1	51*	3	19	4	0	1	97*	94*

Screening results from PubChem.
